# High-throughput results as filed in PubChem.
# This is a sample that favours compounds with a hit; in the whole collection about 2.4% have one here.
# DAGLB inhibitor: diacylglycerol lipase beta (human) inhibition; Q8NCG7; HEK293T DAGLB membrane lysate, EnzChek fluorogenic substrate; inhibition, % at 5.17 µM; hit rate 0.059% among 340,000; in the data active means inhibition above about 34%;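 further: 0% = enzyme with vehicle and 100% = wells lacking enzyme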
# Target sequence (Q8NCG7 whole entry, looked up): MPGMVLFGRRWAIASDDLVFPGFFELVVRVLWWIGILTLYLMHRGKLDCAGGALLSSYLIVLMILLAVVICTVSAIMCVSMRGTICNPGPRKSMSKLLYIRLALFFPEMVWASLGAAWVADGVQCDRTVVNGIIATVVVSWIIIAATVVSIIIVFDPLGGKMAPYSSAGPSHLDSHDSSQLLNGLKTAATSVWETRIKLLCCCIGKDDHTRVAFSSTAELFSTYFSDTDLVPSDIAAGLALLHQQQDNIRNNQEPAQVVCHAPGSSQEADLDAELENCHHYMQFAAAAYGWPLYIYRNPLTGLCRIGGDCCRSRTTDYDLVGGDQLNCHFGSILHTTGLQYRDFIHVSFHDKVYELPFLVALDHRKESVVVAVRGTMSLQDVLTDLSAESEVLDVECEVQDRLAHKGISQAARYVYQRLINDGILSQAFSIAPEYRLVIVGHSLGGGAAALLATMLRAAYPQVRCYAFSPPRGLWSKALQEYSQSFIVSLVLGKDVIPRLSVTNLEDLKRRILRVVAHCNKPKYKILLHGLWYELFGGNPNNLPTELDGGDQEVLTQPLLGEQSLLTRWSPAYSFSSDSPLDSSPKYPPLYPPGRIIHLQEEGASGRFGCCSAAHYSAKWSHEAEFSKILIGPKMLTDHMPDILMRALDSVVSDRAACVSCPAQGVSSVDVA
# MIN6 prolif: induces beta-cell replication in MIN6 cells; MIN6 cells proliferation, ATPlite luminescence, 48 h; cells starved in 0.2% serum; 100% = growth in 10% serum; proliferation, % at 10 µM; hit rate 0.29% among 330,000;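 active means compounds whose signal lies at least 3.5 SD above the mean of all wells on their plate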;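 further: 0% = DMSO-treated cells in low-serum medium and 100% = 10% serum control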
# Myeloid diff MLP: myeloid differentiation induction; ER-HoxA9 myeloid progenitors, lysozyme-GFP differentiation, flow cytometry; calls only at 10 µM; hit rate 1% among 360,000;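 active means normalized GFP-positive differentiation at or above the plate's own cutoff, the solvent-only control mean plus 3 SD; inconclusive means no clear call, values can overlap the other calls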;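 further: cells exposed to compound for four days before flow analysis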
# MT1-MMP act inh: inhibitors of human MT1-MMP activation. GFP/RFP ratio change, % at 20 µM. AID 651647. HT1080 RFP-PRO-GFP cells, GFP/RFP ratio fluorescence, overnight; percent of plate control window, DMSO zero. hit rate 0.061% among 360,000;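 active means GFP/RFP ratio change of at least 30% with cell ATP level not reduced by more than half and red fluorescence within 50% of control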
#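 Assay system: HT1080 cells carrying an RFP-PRO-GFP reporter | Dosing: Single dose of 20 µM compound, 1% DMSO final | Incubation: Cells overnight before dosing, compound overnight, 37 °C, 5% CO2 | Evaluation: GFP/RFP fluorescence ratio | Control set: DMSO and RFP-L50D-GFP cell wells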
# SENP1 FRET inh: inhibitors of human SENP1 SUMO protease catalytic domain. AID 624204. inhibition, % at 10 µM. recombinant SENP1 catalytic domain, CyPet-SUMO1-YPet FRET cleavage. hit rate 0.21% among 360,000. Q9P0U3;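 active means inhibition at least 30% at 10 µM, raw YFP signal under a set limit, fluorescence ratio 0.5 to 1.5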;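 further: 0% = enzyme with DMSO and 100% = no enzyme wells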
#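 Compound: 10 µM single point, 0.5% DMSO; Test system: hSENP1 catalytic domain, recombinant; Timing: 50 min reaction at room temperature; Technique: FRET, CFP and YFP emission; Control set: no-enzyme wells low, DMSO-plus-enzyme wells high control.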
# CendR NRP1 mod: NRP-1/CendR interaction modulation | O14786 | inhibition, % at 25 µM | hit rate 0.85% among 360,000 | FAM-RPARPAR peptide binding to NRP-1, fluorescence polarization;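 active means inhibition or corrected inhibition above about 18%, plus a signal ratio from 0.5 to 1.5, limit read from the data, passing the limit was not always enough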
# An asterisk follows results filed as active; i = inactive; ? = inconclusive; . = not tested or not shown; + = active, no number.
SMILES,DAGLB inhibitor,MIN6 prolif,Myeloid diff MLP,MT1-MMP act inh,SENP1 FRET inh,CendR NRP1 mod
Cc1ccc(OC2=NS(=O)(=O)c3ccccc32)cc1,-2,-2,+,3,2,0
O=C(NN=C1CCCCCC1)c1ccc2c(c1)OCO2,-3,2,i,1,3,6
CCO[C@@H]1OC(C(=O)NCc2ccccc2)=C[C@H](C2CCCCC2)[C@H]1CCCO,-5,-4,+,1,1,2
O=C1c2cccc3c([N+](=O)[O-])ccc(c23)C(=O)N1Cc1cccnc1,-4,.,?,-134,-27,69*
CC12C(=O)N(Cc3ccccc3)C(=O)C1C1C=CC2C1 (stereo unspecified),-8,-1,i,4,3,-1
Cn1ccc2c(-c3ccc(C(F)(F)F)cc3)cc3c(c21)C1CCC3O1 (stereo unspecified),.,.,i,1,1,-3
CCOc1cc2c(C#N)c(N3CCCC3)nc(N)c2c(N)n1,2,-1,i,4,-14,4
CCOc1ccc(-c2c(C(=O)N/N=C/c3sccc3C)nnn2-c2nonc2N)cc1,4,0,i,4,2,24*
O=C(CSc1nnc(-c2ccc(Cl)cc2)n1-c1ccc(Cl)cc1)N/N=C/c1ccco1,1,-2,i,-7,3,-10
CCCCCC(C)NC(=S)NC(=O)c1cc(S(=O)(=O)N2CCOCC2)ccc1C (stereo unspecified),-2,0,i,-7,0,26*
Cc1ccc(NC(=S)Nc2cccc3ccccc23)cc1,-3,-8,i,-4,-35,28*
CNS(=O)(=O)c1cccc(C(=O)OCC(=O)N2CC(C)OC(C)C2)c1 (stereo unspecified),3,-3,i,1,2,0
OCCN(CCO)c1cc2c3ccccc3ccc2c2ccccc12,4,.,i,3,-24,25*
O=C(CCN1C(=O)/C(=C\C=C\c2ccccc2)SC1=S)Nc1ccc(C(=O)O)cc1,9,-6,i,-3,-11,-63
Cc1cc(C)n(-c2ccc(C(=O)Nc3nnc(C4CC4)s3)cc2)n1,-3,-3,i,7,2,26*
COc1ccccc1Nc1cc2cc(Br)ccc2c(=O)[nH]1,-15,-4,+,-11,-76,-44
Cc1ccc(NC(=O)C2CCCN2C(=O)NC2CCCCC2)cc1C (stereo unspecified),0,0,i,1,1,28*
CC1CCN(S(=O)(=O)c2ccc3c(c2)N(CC(=O)NCCCN2C(C)CCCC2C)C(=O)CO3)CC1 (stereo unspecified),0,0,i,-4,-13,10
Cc1snc(S(=O)(=O)/C(C#N)=N/Nc2ccc(C(F)(F)F)cc2)c1C#N,4,-5,i,-3,1,-10
CCCNC(=O)NC(=O)CN1C(=O)NC(C)(c2ccc3ccccc3c2)C1=O (stereo unspecified),0,0,i,0,-1,1
COc1ccc(N(CC(O)CN2CCCCC2)S(=O)(=O)c2ccc(C)cc2)cc1 (stereo unspecified),1,2,i,0,-2,24*
CC1CC(C)C[N+](=C2C=C(N3CCCC3)CC(C)(C)C2)C1 (stereo unspecified),2,.,+,-14,2,2
COc1cc(N2CCCC2)c(OC)cc1/C=C(/C#N)c1cccc(F)c1,-7,.,+,-340,-26,-152
COc1ccccc1N1C(=O)CC(N2CCN(c3ccc([N+](=O)[O-])cc3)CC2)C1=O (stereo unspecified),0,4,i,3,-1,4
COc1cc(OC)c2ccc(=O)oc2c1C(CCN1CCCC1)c1ccc(N(C)C)cc1 (stereo unspecified),3,0,i,0,0,14
SMILES,DAGLB inhibitor,MIN6 prolif,Myeloid diff MLP,MT1-MMP act inh,SENP1 FRET inh,CendR NRP1 mod
CC(=O)Nc1ccc2nc3c(=O)n(C)c(=O)n(C)c3nc2c1,-1,-3,+,-20,-32,42*
Cc1cc(C)c(S(=O)(=O)N2CCN(C(=O)c3ccccc3OCc3c(C)noc3C)CC2)c(C)c1,-5,.,i,-5,2,0
Cc1cc2[nH]c(=O)c(=O)[nH]c2cc1S(=O)(=O)NC1CCCCC1C (stereo unspecified),-1,-3,i,0,1,-14
C/C(=N\NC(=S)NCCc1ccccc1)c1cccs1,-9,-2,i,-9,27,28*
O=C(CSC1CN(C(c2ccccc2)c2ccccc2)C1)N/N=C/c1ccccc1,-3,-3,i,0,2,41*
Oc1ccc(Br)cc1C=Nc1ccc2c3c(cccc13)CC2,-11,-1,+,-175,-28,-41
CCOC(=O)c1ccc(NC(=O)C(C)N2C(=O)c3ccccc3C2=O)cc1 (stereo unspecified),-5,-2,i,-1,-1,-19
O=[N+]([O-])c1ccc(N2N=C(c3ccccc3)CC2c2ccccc2O)cc1 (stereo unspecified),-11,-5,+,-66,-25,-199
C=CCN(C(=O)c1csnn1)C(C(=O)NCc1ccccc1)c1c(F)cccc1Cl (stereo unspecified),0,0,i,-2,2,27*
O=C(Nc1ccc(C(F)(F)F)cc1)c1csc(-c2ccncc2)n1,-4,-1,i,0,-1,-3
O=C(NCc1ccccc1)N1CCN(CCO)CC1,0,.,i,-3,0,17
Fc1ccc(COc2cccc(CNCc3ccncc3)c2)cc1,4,-6,+,-6,3,13
CC(C)(C)c1ccc(C(=O)NNC(=O)CCc2ccccc2)cc1,.,-2,+,1,2,-2
CC(C)CC1Nc2ccc(C(=O)NCCCN3CCOCC3)cc2NC1=O (stereo unspecified),0,-3,i,-3,2,5
CCOC(=O)[C@@H]1[C@H]2COc3ccccc3[C@@H]2N2C(=O)N(c3ccc(Cl)cc3)C(=O)[C@]12C,-6,1,i,2,2,30*
CS(=O)(=O)NCCNC(=O)c1cc(OCC(F)(F)F)ccc1OCC(F)(F)F,1,1,i,-2,0,3
CN(Cc1ccccc1F)C(=O)c1ccc(NC(=O)CC2SC(N3CCCCC3)=NC2=O)cc1 (stereo unspecified),3,.,i,-5,-4,11
S=C(Nc1cccc2ccccc12)NN1CCOCC1,2,-3,i,-3,2,25*
CC(=O)c1ccc(NC(=O)COC(=O)Cn2cnc3ccccc32)cc1,-1,3,i,0,3,5
CCOC(=O)C1=C(O)C(=O)N(c2ccccc2)C1c1cccc([N+](=O)[O-])c1 (stereo unspecified),0,3,i,8,-3,26*
Cc1ccc(S(=O)(=O)n2nc(OC(=O)c3ccccc3C)cc2N)cc1,-1,-2,i,-2,2,-6
CC(=N)c1c(O)cc(C)oc1=O,0,.,i,0,1,19*
